ChEMBL document CHEMBL2176880 (J Med Chem, 2012)
The source made the active and inactive calls.

Assays:
Cavia porcellus = assay: Cardiotoxicity in anesthetized guinea pig assessed as proarrhythmic potency; format: toxicity, organism-based; details: in vivo
TK6 [1] = assay: Genotoxicity in human TK6 cells in absence of rat liver S9 fraction up to 150 ug/ml; format: toxicity, cell-based
Outline: (§1)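 In vitro micronucleus test in human lymphoblastoid TK6 cells, with or without metabolic activation by rat liver S9, tested up to 150 μg/mL.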

TK6 [2] = assay: Genotoxicity in human TK6 cells in presence of rat liver S9 fraction up to 150 ug/ml; format: toxicity, cell-based; outline: as §1
Salmonella typhimurium = assay: Mutagenicity in Salmonella typhimurium TA98 up to […]; format: toxicity, organism-based; details: salmonella enterica subsp. enterica serovar typhimurium
Canis familiaris = assay: Cardiotoxicity in anesthetized dog assessed as proarrhythmic potency; format: toxicity, organism-based, Canis lupus familiaris; details: in vivo
[3] = Cardiotoxicity assessed as proarrhythmic potency in rabbit Purkinje fibers; format: toxicity, tissue-based, Oryctolagus cuniculus, Purkinje fiber
Rattus norvegicus [4] = assay: Inhibition of REM sleep state in po dosed Sprague-Dawley rat sleep-wake EEG paradigm model; format: functional; details: read-out: MED
[5] = Oral bioavailability in dog rat at […]; format: ADME, organism-based, Canis lupus familiaris; details: in vivo
[6] = Cmax in dog rat at 1 mg/kg, iv or […], po; format: ADME, organism-based, Canis lupus familiaris; details: in vivo
[7] = AUC (0 to infinity) in dog rat at 1 mg/kg, iv or […], po; format: ADME, organism-based, Canis lupus familiaris; details: plasma
[8] = Tmax in dog rat at 1 mg/kg, iv or […], po; format: ADME, organism-based, Canis lupus familiaris; details: in vivo
[9] = Half life in dog rat at 1 mg/kg, iv or […], po; format: ADME, organism-based, Canis lupus familiaris; details: in vivo
[10] = Volume of distribution at steady state in dog rat at 1 mg/kg, iv or […], po; format: ADME, organism-based, Canis lupus familiaris; details: in vivo, read-out: Vdss
MDR1 [11] = assay: Apparent permeability from basolateral to apical side in MDR1 expressing pig LLC-PK1 cells; format: ADME, cell-based, Sus scrofa
Cytochrome P450 2C19 = Cytochrome P450 2C19 (Homo sapiens, UniProt P33261); assay: Inhibition of CYP2C19; format: ADME
Chain of Cytochrome P450 2C19 (P33261 whole entry): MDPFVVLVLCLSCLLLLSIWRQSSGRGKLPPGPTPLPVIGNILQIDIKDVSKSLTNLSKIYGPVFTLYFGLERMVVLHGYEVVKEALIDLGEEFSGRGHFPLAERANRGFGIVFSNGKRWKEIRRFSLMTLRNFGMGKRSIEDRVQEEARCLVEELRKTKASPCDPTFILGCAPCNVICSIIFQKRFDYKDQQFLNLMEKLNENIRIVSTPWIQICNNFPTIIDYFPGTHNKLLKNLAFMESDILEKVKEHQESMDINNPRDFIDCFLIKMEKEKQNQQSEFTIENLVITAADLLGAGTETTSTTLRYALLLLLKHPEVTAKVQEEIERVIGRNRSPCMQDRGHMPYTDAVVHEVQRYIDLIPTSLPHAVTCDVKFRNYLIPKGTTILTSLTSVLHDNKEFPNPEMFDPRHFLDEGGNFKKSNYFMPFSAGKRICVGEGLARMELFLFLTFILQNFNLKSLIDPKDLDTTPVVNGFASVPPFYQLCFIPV

[12] = Protein binding in rat plasma; format: ADME, cell-free; details: read-out: PPB (converted)
[13] = Protein binding in human plasma; format: ADME, cell-free; details: read-out: PPB (converted)
Cytochrome P450 1A2 = molecular target: T1, Cytochrome P450 1A2 (Homo sapiens, UniProt P05177); assay: Inhibition of CYP1A2; format: ADME
T1 sequence (P05177 whole entry): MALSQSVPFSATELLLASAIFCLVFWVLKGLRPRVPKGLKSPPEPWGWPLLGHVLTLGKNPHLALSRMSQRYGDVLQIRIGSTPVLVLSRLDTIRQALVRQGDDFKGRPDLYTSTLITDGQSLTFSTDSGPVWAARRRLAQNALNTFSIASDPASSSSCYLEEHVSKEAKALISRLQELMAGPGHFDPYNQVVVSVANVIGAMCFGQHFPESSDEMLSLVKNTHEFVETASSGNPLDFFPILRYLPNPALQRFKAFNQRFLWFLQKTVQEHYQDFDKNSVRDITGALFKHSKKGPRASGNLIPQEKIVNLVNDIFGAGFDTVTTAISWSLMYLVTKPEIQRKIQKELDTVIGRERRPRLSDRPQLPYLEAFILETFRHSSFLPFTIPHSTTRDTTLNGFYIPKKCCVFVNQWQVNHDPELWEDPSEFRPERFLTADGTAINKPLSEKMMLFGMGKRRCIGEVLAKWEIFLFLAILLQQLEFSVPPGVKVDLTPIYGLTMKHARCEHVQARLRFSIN

[14] = Dissociation constant, pKa of the compound; format: physicochemical
Mus musculus [15] = assay: Antipsychotic activity in subcutaneously dosed NMRI mouse assessed as efficacy free concentration causing reversal of PCP-induced hyperlocomotion; format: functional
Mus musculus [16] = assay: Antipsychotic activity in subcutaneously dosed NMRI mouse assessed as reversal of PCP-induced hyperlocomotion; format: functional
Outline: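 Nonhabituated mice given vehicle or test compound sc, then immediately challenged with PCP (5.0 mg/kg, sc) or vehicle and placed singly in open fields for 30 min. Distance travelled measured by video tracking. Responder criterion: total distance < 5500 counts.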

Rattus norvegicus [17] = assay: Inhibition of REM sleep state in Sprague-Dawley rat sleep-wake EEG paradigm model assessed as efficacy free concentration at 3 mg/kg, po; format: functional
Rattus norvegicus [18] = assay: Effect on sleep-wake stages in Sprague-Dawley rat sleep-wake EEG paradigm model assessed as induction of sleep fragmentation at 3 mg/kg, po; format: organism-based; set-up: dose 3 mg/kg, route oral; details: in vivo
Outline: (§2)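 Male Sprague−Dawley rats (250−300 g) chronically implanted with EEG, EMG and EOG electrodes; n = 8 per group. A 20 h recording after oral saline was followed by a 20 h recording at the same circadian time after oral vehicle (20% CD + 2H2T) or compound (3 mg/kg), starting at 13:30 in the lights-on period. 2 s epochs scored into sleep−wake stages; REM onset latency and state transitions determined. Wilcoxon−Mann−Whitney tests against vehicle.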

Rattus norvegicus [19] = assay: Prolongation of REM sleep onset latency in Sprague-Dawley rat sleep-wake EEG paradigm model at 3 mg/kg, po; format: functional, organism-based; set-up: dose 3 mg/kg; outline: as §2
Rattus norvegicus [20] = assay: Effect on sleep-wake stages in Sprague-Dawley rat sleep-wake EEG paradigm model at 3 mg/kg, po; format: ADME, organism-based; set-up: dose 3 mg/kg, route oral; details: in vivo; outline: as §2
Rattus norvegicus [21] = assay: Inhibition of REM sleep state in Sprague-Dawley rat sleep-wake EEG paradigm model at 3 mg/kg, po; format: functional, organism-based; set-up: dose 3 mg/kg; outline: as §2
[22] = Oral bioavailability in Sprague-Dawley rat at 10 mg/kg; format: ADME, organism-based; details: in vivo
[23] = Cmax in Sprague-Dawley rat at […], iv or 10 mg/kg, po; format: ADME, organism-based; details: in vivo
[24] = AUC (0 to infinity) in Sprague-Dawley rat at 10 mg/kg, po; format: ADME, organism-based; set-up: time infinity, dose 10 mg/kg, route oral; details: plasma
[25] = Tmax in Sprague-Dawley rat at […], iv or 10 mg/kg, po; format: ADME, organism-based; details: in vivo
[26] = Volume of distribution at steady state in Sprague-Dawley rat at […], iv or 10 mg/kg, po; format: ADME, organism-based; details: in vivo, read-out: Vdss
[27] = Half life in Sprague-Dawley rat at […], iv; format: ADME, organism-based; set-up: dose 2.5 mg/kg, route intravenous; details: in vivo
[28] = Clearance in Sprague-Dawley rat at […], iv; format: ADME, organism-based; set-up: dose 2.5 mg/kg, route intravenous; details: in vivo
[29] = Ratio of drug level in brain to plasma in Swiss mouse at 10 mg/kg, sc administered as single dose measured 1 hr post dose; format: ADME, organism-based; set-up: dose 10 mg/kg, route subcutaneous; details: read-out: BPR
Outline: (§3)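 Swiss mice given a single 10 mg/kg sc dose at 1 mg/mL in 20% HP-β-CD + HCl solution, pH 4. Brain and plasma levels taken 1 h post dose. Values are geometric means of at least two runs.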

[30] = Drug level in Swiss mouse brain at 10 mg/kg, sc administered as single dose measured 1 hr post dose; format: ADME, organism-based; set-up: dose 10 mg/kg, route subcutaneous; details: read-out: Drug uptake; outline: as §3
[31] = Plasma concentration in Swiss mouse at 10 mg/kg, sc administered as single dose measured 1 hr post dose; format: ADME, organism-based; set-up: dose 10 mg/kg, route subcutaneous; outline: as §3
[32] = Drug metabolism in mouse liver microsomes at 5 uM after 15 mins; format: ADME, Microsome; details: read-out: Drug metabolism
[33] = Drug metabolism in human liver microsomes at 5 uM after 15 mins; format: ADME, Microsome; details: read-out: Drug metabolism
Outline: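 Compound at 5 μM incubated 15 min with human liver microsomes; read-out is % of compound metabolized. Values are the mean of at least two experiments.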

Cytochrome P450 2C9 = Cytochrome P450 2C9 (Homo sapiens, UniProt P11712); assay: Inhibition of CYP2C9; format: ADME
Chain of Cytochrome P450 2C9 (P11712 whole entry): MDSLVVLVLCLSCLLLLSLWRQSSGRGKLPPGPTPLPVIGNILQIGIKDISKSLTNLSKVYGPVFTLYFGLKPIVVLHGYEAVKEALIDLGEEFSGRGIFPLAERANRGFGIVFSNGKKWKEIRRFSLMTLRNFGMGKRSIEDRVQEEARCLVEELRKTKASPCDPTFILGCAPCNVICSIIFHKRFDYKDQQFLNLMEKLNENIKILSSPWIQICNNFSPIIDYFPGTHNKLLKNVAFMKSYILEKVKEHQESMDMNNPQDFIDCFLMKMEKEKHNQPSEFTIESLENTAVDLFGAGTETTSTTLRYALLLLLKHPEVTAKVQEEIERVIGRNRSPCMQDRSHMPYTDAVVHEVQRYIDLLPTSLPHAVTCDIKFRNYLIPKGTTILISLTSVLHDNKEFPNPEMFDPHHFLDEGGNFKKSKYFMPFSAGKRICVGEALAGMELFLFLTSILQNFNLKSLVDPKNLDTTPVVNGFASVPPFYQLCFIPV

Cytochrome P450 3A4 = Cytochrome P450 3A4 (Homo sapiens, UniProt P08684); assay: Inhibition of CYP3A4; format: ADME
Chain of Cytochrome P450 3A4 (P08684 whole entry): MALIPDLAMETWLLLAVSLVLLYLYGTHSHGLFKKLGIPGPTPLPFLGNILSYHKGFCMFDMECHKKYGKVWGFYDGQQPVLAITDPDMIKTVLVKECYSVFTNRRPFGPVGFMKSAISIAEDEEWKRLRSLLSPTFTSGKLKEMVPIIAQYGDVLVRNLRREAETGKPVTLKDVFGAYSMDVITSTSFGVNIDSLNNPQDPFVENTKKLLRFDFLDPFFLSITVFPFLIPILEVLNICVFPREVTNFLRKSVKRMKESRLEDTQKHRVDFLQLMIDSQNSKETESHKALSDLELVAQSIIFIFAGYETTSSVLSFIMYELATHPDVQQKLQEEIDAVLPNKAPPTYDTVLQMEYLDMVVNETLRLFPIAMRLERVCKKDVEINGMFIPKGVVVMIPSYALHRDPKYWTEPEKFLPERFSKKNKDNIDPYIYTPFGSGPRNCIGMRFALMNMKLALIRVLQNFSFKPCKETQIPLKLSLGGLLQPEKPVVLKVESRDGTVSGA

MDR1 [34] = assay: Apparent permeability from apical to basolateral side in MDR1 expressing pig LLC-PK1 cells; format: ADME, cell-based, Sus scrofa
[35] = Clearance in dog rat at 1 mg/kg, iv or […], po; format: ADME, organism-based, Canis lupus familiaris; details: in vivo
Cytochrome P450 2D6 = Cytochrome P450 2D6 (Homo sapiens, UniProt P10635); assay: Inhibition of CYP2D6; format: ADME
Chain of Cytochrome P450 2D6 (P10635 whole entry): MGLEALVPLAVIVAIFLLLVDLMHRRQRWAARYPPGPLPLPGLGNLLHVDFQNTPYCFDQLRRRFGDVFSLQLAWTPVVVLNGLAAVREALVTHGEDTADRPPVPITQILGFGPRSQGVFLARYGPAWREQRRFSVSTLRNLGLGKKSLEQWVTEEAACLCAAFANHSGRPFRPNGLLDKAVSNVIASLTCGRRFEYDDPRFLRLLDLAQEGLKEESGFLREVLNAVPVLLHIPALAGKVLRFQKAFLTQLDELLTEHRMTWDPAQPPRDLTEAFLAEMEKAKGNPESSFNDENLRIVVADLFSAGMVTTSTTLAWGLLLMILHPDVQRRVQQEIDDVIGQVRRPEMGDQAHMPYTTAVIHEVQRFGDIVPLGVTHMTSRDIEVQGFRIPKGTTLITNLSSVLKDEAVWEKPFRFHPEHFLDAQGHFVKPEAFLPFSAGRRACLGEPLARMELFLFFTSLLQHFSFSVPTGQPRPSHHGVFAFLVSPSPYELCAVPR

[36] = Lipophilicity, log P of the compound at pH 7; details: buffer

## FC(F)(F)c1c(N2CCC(c3ccccc3)CC2)ccn2c(CC3CC3)nnc12
Cavia porcellus
  NOAEL: 9000 ng/mL
TK6 [1]
  Activity: Non-toxic
TK6 [2]
  Activity: Non-toxic
Salmonella typhimurium
  Activity: Non-toxic
Canis familiaris
  NOAEL: 6625 ng/mL
[3]
  NOAEL: 0.075 µM
Rattus norvegicus [4]
  minimal effective dose: 3 mg/kg
[5]
  bioavailability: 18%
[6]
  Cmax: 218 ng/mL
[7]
  AUC(0-inf): 531 ng·h/mL
[8]
  Tmax: 30 min
[9]
  half-life: 48 min
[10]
  Vd: 1.3 L/kg
MDR1 [11]
  Papp B→A: 6 ×10⁻⁶ cm/s
Cytochrome P450 2C19
  IC50: 20 µM
[12]
  fraction unbound: 0.0035
[13]
  fraction unbound: 0.0018
Cytochrome P450 1A2
  IC50: > 30 µM
[14]
  pKa: 4.1
Mus musculus [15]
  INH: 2.6 ng/mL
Mus musculus [16]
  Activity: Dose-dependent effect
Mus musculus [16]; sc
  ED50: 5.4 mg/kg
Rattus norvegicus [17]
  INH: 0.14 ng/mL
Rattus norvegicus [18]
  Activity: Non-toxic
Rattus norvegicus [19]
  Activity: Active
Rattus norvegicus [20]
  Activity: Non-toxic
Rattus norvegicus [21]
  inhibition: Active
[22]
  bioavailability: 36%
[23]
  Cmax: 482 ng/mL
[24]
  AUC(0-inf): 1800 ng·h/mL
[25]
  Tmax: 30 min
[26]
  Vd: 1.4 L/kg
[27]
  half-life: 162 min
[28]
  clearance: 35 mL/min/kg
[29]
  Kp at 1 h: 1.4
[30]
  concentration at 1 h: 849 ng/mL
[31]
  concentration at 1 h: 671 ng/mL
[32]
  metabolised at […], 5 µM: 25%
[33]
  metabolised at […], 5 µM: 23%
Cytochrome P450 2C9
  IC50: 11 µM
Cytochrome P450 3A4
  IC50: > 30 µM
MDR1 [34]
  Papp A→B: 12 ×10⁻⁶ cm/s
[35]
  clearance: 29 mL/min/kg
Cytochrome P450 2D6
  IC50: > 30 µM
[36]
  logD: 4.4
